# In the RNAGym collection of RNA variant scans (doi:10.1126/science.aae0568):
# Variants at the floor of the assay were thinned out.
# B1: tRNA (parent)
# chain: GUUCCGUUGGCGUAAUGGUAACGCGUCUCCCUCCUAAGGAGAAGACUGCGGGUUCGAGUCCCGUACGGAACG
# Variants of: B1
# Assay: yeast fitness relative to wild type (ratio to wild type); higher = fitter; tRNA-Arg(CCU), competitive growth, 37 C, YPD
# Procedure, shortened: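 Variants of the tRNA-Arg(CCU) gene were chemically synthesised with a 3% per-site mutation rate across 69 sites and placed at the native genomic locus in Saccharomyces cerevisiae. Six parallel replicates of the pooled strains were competed in YPD at 37°C for 24 hours, and gene amplicons from the start and end populations were read by 100-nucleotide paired-end sequencing. Darwinian fitness relative to wild type was derived from changes in genotype frequencies. Genotypes required ≥ 100 starting reads, and estimates < 0.5 were set to 0.5.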
row,Variant,yeast fitness
1,GUUCCGUUGGCGUAAUGGUAACGCGUCUCCCUCCUAAGGAGAAGACUGAGGGUUCGAGUCCCGCACGGAACG,0.86
2,GUUCCGUUGGCGUAAUGGUAACGCGUCUCCCUCCUAAGGAGAAGACUCCGGGUUCGAGACCCGUAUGGAACG,0.679
3,GUUCCGUUGGCGUAAUGGUAACGCGUCUCCCUCCUAAGGAGAAGACUCCGCGAUCGAGUCCCGUAAGGAACG,≤ 0.5
4,GUUCCGUUGGCGUAAUGGUAACGCGUCUCCCUCCUAAGGAGAAGACUGAGGGUUCGAGUCCGGUACGGAACG,0.576
5,GUUCCGUUGGCGUAAUGGUAACGCGUCUCCCUCCUAAGGAGAAGACUCCGGGUUCGAGACCCGUACGGAACG,0.785
6,GUUCCGUUGGCGUAAUGGUAACGCGUCUCCCUCCUAAGGAGAAGACUCUGGGUGCGAGUCCCGUAAGGAACG,0.624
7,GUUCCGUUGGCGUAAUGGUAACGCGUCUCCCUCCUAAGGAGAAGACUCCGGGUCCGAGUCCCGUACGGAACG,0.973
8,GUUCCGUUGGCGUAAUGGUAACGCGUCUCCCUCCUAAGGAGAAGACUCCGGGUACGAGUCCCGUACGGAACG,0.679
9,GUUCCGUUGGCGUAAUGGUAACGCGUCUCCCUCCUAAGGAGAAGACUGAGGGUUCCAGUCCCGUACAGAACG,≤ 0.5
10,GUUCCGUUGGCGUAAUGGUAACGCGUCUCCCUCCUAAGGAGAAGACUCCGGGUUCGAGUCCCGCACCGAACG,≤ 0.5
11,GUUCCGUUGGCGUAAUGGUAACGCGUCUCCCUCCUAAGGAGAAGACUCCGGGUUCGAGUCCCGUAUGGAACG,0.932
12,GUUCCGUUGGCGUAAUGGUAACGCGUCUCCCUCCUAAGGAGAAGACUGGGGGUUCGGGUCCCGUACGGAACG,0.719
13,GUUCCGUUGGCGUAAUGGUAACGCGUCUCCCUCCUAAGGAGAAGACUGGGGGUUCGCGUCCCGUACGGAACG,0.656
14,GUUCCGUUGGCGUAAUGGUAACGCGUCUCCCUCCUAAGGAGAAGACUGGGGGUUCGUGUCCCGUACGGAACG,0.792
15,GUUCCGUUGGCGUAAUGGUAACGCGUCUCCCUCCUAAGGAGAAGACUCCGGGUUCCAGUCCCGUACGGAACG,0.7
16,GUUCCGUUGGCGUAAUGGUAACGCGUCUCCCUCCUAAGGAGAAGACUCCGCGUUCGUGUCCCGUACGCAACG,≤ 0.5
17,GUUCCGUUGGCGUAAUGGUAACGCGUCUCCCUCCUAAGGAGAAGACUGAGGGUUCGAGUCCCGUACGGAUCG,0.714
18,GUUCCGUUGGCGUAAUGGUAACGCGUCUCCCUCCUAAGGAGAAGACUCCGGGUUCGAGUCCCAUACGGAACG,0.877
19,GUUCCGUUGGCGUAAUGGUAACGCGUCUCCCUCCUAAGGAGAAGACUGAGGGUUCGAGUACCGUACGGACCG,≤ 0.5
20,GUUCCGUUGGCGUAAUGGUAACGCGUCUCCCUCCUAAGGAGAAGACUGGGGGUUUGAGUCCCGUACGGAACG,0.692
21,GUUCCGUUGGCGUAAUGGUAACGCGUCUCCCUCCUAAGGAGAAGACUGGGGGUUCGUGUCCCAUACAGAACG,≤ 0.5
22,GUUCCGUUGGCGUAAUGGUAACGCGUCUCCCUCCUAAGGAGAAGACUGAGGGUUCAAGUCCCGUACGGAACG,0.831
23,GUUCCGUUGGCGUAAUGGUAACGCGUCUCCCUCCUAAGGAGAAGACUCCGGCUUCGAGUCCCCUACGGAACG,≤ 0.5
24,GUUCCGUUGGCGUAAUGGUAACGCGUCUCCCUCCUAAGGAGAAGACUGAGGGUUCGAGUCCCGUGCGGAACG,0.625
25,GUUCCGUUGGCGUAAUGGUAACGCGUCUCCCUCCUAAGGAGAAGACUGAGGGUUCGAGUCCCGUUCGGAACG,0.962

row,Variant,yeast fitness
1,GUUCCGUUGGCGUAAUGGUAACGCGUCUCCCUCCUAAGGAGAAGACUGAGGGUUCGAGUCCCGUAUGGAACG,0.641
2,GUUCCGUUGGCGUAAUGGUAACGCGUCUCCCUCCUAAGGAGAAGACUGAGGGUUCGUGUCCCGUACGGACCG,0.518
3,GUUCCGUUGGCGUAAUGGUAACGCGUCUCCCUCCUAAGGAGAAGACUUCGGGUUCGAGUCCCGUACGGAACG,1.03
4,GUUCCGUUGGCGUAAUGGUAACGCGUCUCCCUCCUAAGGAGAAGACUGGGGGUUCGAGUCCCGUUCGGAACG,0.748
5,GUUCCGUUGGCGUAAUGGUAACGCGUCUCCCUCCUAAGGAGAAGACUGGGGGUUCGAGUCCCGUGCGGAACG,0.957
6,GUUCCGUUGGCGUAAUGGUAACGCGUCUCCCUCCUAAGGAGAAGACUCCGGGUUCGAGUCCCGUACUGCACG,0.507
7,GUUCCGUUGGCGUAAUGGUAACGCGUCUCCCUCCUAAGGAGAAGACUCCGGCUUCGAGUCCGGUACGGAACG,≤ 0.5
8,GUUCCGUUGGCGUAAUGGUAACGCGUCUCCCUCCUAAGGAGAAGACUGGGGGUUCGGGUCUCGUACGGAACG,0.584
9,GUUCCGUUGGCGUAAUGGUAACGCGUCUCCCUCCUAAGGAGAAGACUCCGAGUUCGAGUCCCGUACGGAACG,0.849
10,GUUCCGUUGGCGUAAUGGUAACGCGUCUCCCUCCUAAGGAGAAGACUGAAGGUUCGAGUCCUGUACGGAACG,0.637
11,GUUCCGUUGGCGUAAUGGUAACGCGUCUCCCUCCUAAGGAGAAGACUCUGGGUUCGAGUCCUGUACGGAACG,0.637
12,GUUCCGUUGGCGUAAUGGUAACGCGUCUCCCUCCUAAGGAGAAGACUCCGGGUUCGAGUCCCGAACGGAACG,0.946
13,GUUCCGUUGGCGUAAUGGUAACGCGUCUCCCUCCUAAGGAGAAGACUCCGGGUUCGAGUCCCGCACGGAACG,1.08
14,GUUCCGUUGGCGUAAUGGUAACGCGUCUCCCUCCUAAGGAGAAGACUGAGGGUUCGAGUCCUGUGCGGAACG,≤ 0.5
15,GUUCCGUUGGCGUAAUGGUAACGCGUCUCCCUCCUAAGGAGAAGACUCCGCGUUCGAGACCCGUACGGAACG,≤ 0.5
16,GUUCCGUUGGCGUAAUGGUAACGCGUCUCCCUCCUAAGGAGAAGACUCCGGGUUCGAGUCCCGUACGAAACG,0.846
17,GUUCCGUUGGCGUAAUGGUAACGCGUCUCCCUCCUAAGGAGAAGACUCCGGGUUCGAGUCACGUUCGGAACG,0.687
18,GUUCCGUUGGCGUAAUGGUAACGCGUCUCCCUCCUAAGGAGAAGACUCCGGGUUCGAGUCCUGUACGGCACG,0.701
19,GUUCCGUUGGCGUAAUGGUAACGCGUCUCCCUCCUAAGGAGAAGACUGAGGGUUCGAGUCCCGUACGUAACG,0.723
20,GUUCCGUUGGCGUAAUGGUAACGCGUCUCCCUCCUAAGGAGAAGACUGAGGGUUCGAGUCCCGUACGAAACG,0.64
21,GUUCCGUUGGCGUAAUGGUAACGCGUCUCCCUCCUAAGGAGAAGACUGAGGGUUCGAGUCCCGUACGCAACG,0.578
22,GUUCCGUUGGCGUAAUGGUAACGCGUCUCCCUCCUAAGGAGAAGACUGAGGGUUCGAGUGCCGUACGGAUCG,≤ 0.5
23,GUUCCGUUGGCGUAAUGGUAACGCGUCUCCCUCCUAAGGAGAAGACUGGGGGUUCGAGUCCCGUACGGAACG,0.99
24,GUUCCGUUGGCGUAAUGGUAACGCGUCUCCCUCCUAAGGAGAAGACUGAGGGUUCGAGUCCCGUACGGAACG,0.759
25,GUUCCGUUGGCGUAAUGGUAACGCGUCUCCCUCCUAAGGAGAAGACUGGGGGUUCGUGUCGCGUACGGAACG,0.516

row,Variant,yeast fitness
1,GUUCCGUUGGCGUAAUGGUAACGCGUCUCCCUCCUAAGGAGAAGACUGAGGGUUCGAGUCCCGUACAGAACG,0.579
2,GUUCCGUUGGCGUAAUGGUAACGCGUCUCCCUCCUAAGGAGAAGACUGAUGGUUCGAGUCCUGUACGGAACG,≤ 0.5
3,GUUCCGUUGGCGUAAUGGUAACGCGUCUCCCUCCUAAGGAGAAGACUGAGCGUUCGAGUCCCGUACGGAACG,0.589
4,GUUCCGUUGGCGUAAUGGUAACGCGUCUCCCUCCUAAGGAGAAGACUCCGGGUUCGAGUGCCGUACGGAACG,0.719
5,GUUCCGUUGGCGUAAUGGUAACGCGUCUCCCUCCUAAGGAGAAGACUGAGGGUUCGAGUCCCUCACGGAACG,≤ 0.5
6,GUUCCGUUGGCGUAAUGGUAACGCGUCUCCCUCCUAAGGAGAAGACUCCGGCUUCGCAUCCCGUACGGAGCG,≤ 0.5
7,GUUCCGUUGGCGUAAUGGUAACGCGUCUCCCUCCUAAGGAGAAGACUGAAGGUUCGAGUCCCGUACGGAACG,0.672
8,GUUCCGUUGGCGUAAUGGUAACGCGUCUCCCUCCUAAGGAGAAGACUGAUGGUUCGAGUCCCGUACGGAACG,0.694
9,GUUCCGUUGGCGUAAUGGUAACGCGUCUCCCUCCUAAGGAGAAGACUGAGGGUUCGAGUCUCGUGCGGAACG,0.568
10,GUUCCGUUGGCGUAAUGGUAACGCGUCUCCCUCCUAAGGAGAAGACUCUGGGUUCGAGUCCCGUACGGAUCG,0.724
11,GUUCCGUUGGCGUAAUGGUAACGCGUCUCCCUCCUAAGGAGAAGACUGAGGGAUCGAGCCACGUACGGAACG,≤ 0.5
12,GUUCCGUUGGCGUAAUGGUAACGCGUCUCCCUCCUAAGGAGAAGACUGAGGGUUCGCGUCCCGUACGGAACG,0.573
13,GUUCCGUUGGCGUAAUGGUAACGCGUCUCCCUCCUAAGGAGAAGACUGAGGGUUCGGGUCCCGUACGGAACG,0.835
14,GUUCCGUUGGCGUAAUGGUAACGCGUCUCCCUCCUAAGGAGAAGACUGGGGGUUCGAGUACCGUACGGAACG,0.696
15,GUUCCGUUGGCGUAAUGGUAACGCGUCUCCCUCCUAAGGAGAAGACUCCGGGUUCGAGUCGCGUACGGAACG,0.629
16,GUUCCGUUGGCGUAAUGGUAACGCGUCUCCCUCCUAAGGAGAAGACUGAGGGUCCGAGUCCCGUACGGAACG,0.674
17,GUUCCGUUGGCGUAAUGGUAACGCGUCUCCCUCCUAAGGAGAAGACUGAGGGUACGAGUCCCGUACGGAACG,0.538
18,GUUCCGUUGGCGUAAUGGUAACGCGUCUCCCUCCUAAGGAGAAGACUGAGGGUGCGAGUCCCGUACGGAACG,0.584
19,GUUCCGUUGGCGUAAUGGUAACGCGUCUCCCUCCUAAGGAGAAGACUCCGGGUUGGAGUCCCGUACGGAACG,0.78
20,GUUCCGUUGGCGUAAUGGUAACGCGUCUCCCUCCUAAGGAGAAGACUCCGGGUUUGAGUCCCGUACGGAACG,0.668
21,GUUCCGUUGGCGUAAUGGUAACGCGUCUCCCUCCUAAGGAGAAGACUCCGGGUUAGAGUCCCGUACGGAACG,0.703
22,GUUCCGUUGGCGUAAUGGUAACGCGUCUCCCUCCUAAGGAGAAGACUCCGGGAUCGAGUCUCGUACGGAACG,0.517
23,GUUCCGUUGGCGUAAUGGUAACGCGUCUCCCUCCUAAGGAGAAGACUCUGGGUUCGAGUACCGUUCGGAACG,≤ 0.5
24,GUUCCGUUGGCGUAAUGGUAACGCGUCUCCCUCCUAAGGAGAAGACUCCCGGUUCGAGUCCCGUACGGAACG,0.68
25,GUUCCGUUGGCGUAAUGGUAACGCGUCUCCCUCCUAAGGAGAAGACUCUGGGUUCGAGUCCCGUUCGGUACG,≤ 0.5
